We go through 23 compounds from ChEMBL document CHEMBL4024793, “Development of Stem-Cell-Mobilizing Agents Targeting CXCR4 Receptor for Peripheral Blood Stem Cell Transplantation and Beyond” (J Med Chem, 2018).

In data set [1] the target is C-X-C chemokine receptor type 4 (Homo sapiens, UniProt P61073). The data set can be described thus: Displacement of [125I]CXCL12 from human CXCR4 expressed in HEK293 cell membranes after 1.5 hrs by Topcount method. (In general: In a radioligand displacement assay an active substance lowers the binding of a labelled ligand.)
Data set [2] can be described thus: Acute toxicity in sc dosed C57BL/6 mouse assessed as maximum tolerated dose by measuring mortality. To be noted: in vivo. It counts as organism-based. An outline of the steps:
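Male C57BL/6 or ICR mice (n = 3/group) dosed subcutaneously with escalating doses, low to high; MTD taken as highest dose giving zero mortality (0/3).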

A short description of data set [3]: Cmax in C57BL/6 mouse at 6 mg/kg, sc measured up to 4 hrs post dose by LC-MS/MS analysis. It counts as ADME, organism-based. Details: dose 6 mg/kg, route subcutaneous. To be noted: in vivo. An outline of the steps:
(§1)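 Male C57BL/6 mice (23.4–25.4 g), quarantined one week, non-fasted, n = 3; single SC dose of 6 mg/kg in 100% saline. Blood taken by cardiac puncture at 0, 0.03, 0.08, 0.25, 1, 1.5, 2 and 4 h and stored at -80 °C. Plasma analysed by LC–MS/MS; parameters from non-compartmental analysis; mean ± SD.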

Data set [4] is described as follows: Half life in C57BL/6 mouse at 6 mg/kg, sc measured up to 4 hrs post dose by LC-MS/MS analysis. It counts as ADME, organism-based. To be noted: in vivo. Summed up:
as §1

Data set [5] in a line: AUC (0 to 4 hrs) in C57BL/6 mouse at 6 mg/kg, sc measured up to 4 hrs post dose by LC-MS/MS analysis. It counts as ADME, organism-based. Set-up: dose 6 mg/kg, time < 4 hr, route subcutaneous. To be noted: in vivo. An outline of the steps:
as §1

C-X-C chemokine receptor type 4, sequence (P61073 whole entry): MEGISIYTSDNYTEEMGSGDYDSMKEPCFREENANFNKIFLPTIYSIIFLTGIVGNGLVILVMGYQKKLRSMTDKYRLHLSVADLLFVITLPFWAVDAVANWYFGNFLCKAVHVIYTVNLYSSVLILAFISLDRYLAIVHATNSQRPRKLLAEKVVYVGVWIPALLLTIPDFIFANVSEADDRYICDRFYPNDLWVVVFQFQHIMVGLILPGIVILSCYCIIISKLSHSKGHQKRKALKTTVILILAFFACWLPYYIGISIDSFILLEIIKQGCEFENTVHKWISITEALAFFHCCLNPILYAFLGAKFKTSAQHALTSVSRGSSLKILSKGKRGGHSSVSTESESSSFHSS

A word on the IC50: it is the concentration that inhibits the measured activity by half. A low value points to higher potency. For orientation: MTD means the highest dose tested that stayed within the study's limit of toxicity. In the case of `Cc1cc(NC2CCN(C(=O)CCNCCC(=O)O)CC2)nc(NCc2cn(CCCNCCCNC3CCCCC3)nn2)n1`, in data set [1], the IC50 stood at 72.2 nM. For the same compound, the maximum tolerated dose (MTD) in data set [2] turned out to be 50 mg/kg.

For the compound `Cc1cc(NC2CCN(CCC(N)=O)CC2)nc(NCc2cn(CCCNCCCNC3CCCCC3)nn2)n1`, in data set [1], the IC50 was 25.6 nM. In addition, in data set [2], the MTD came out at 20 mg/kg.

In turn, `CC(C)c1cc(NC2CCNCC2)nc(NCc2cn(CCCNCCCNC3CCCCC3)nn2)n1` displayed an IC50 in data set [1] of 61.1 nM. The MTD in data set [2] stood at 10 mg/kg.

As usually defined, the Cmax is the highest concentration seen after dosing. The term half-life denotes the time in which the quantity being followed falls by half. A higher half-life goes with slow decline. A word on the AUC(0-t): it is exposure summed from dosing to a finite time, without extrapolation to infinity. A lower AUC(0-t) goes with less exposure. In the case of `c1cc(CN2CCCNCCNCCCNCC2)ccc1CN1CCCNCCNCCCNCC1` [PLERIXAFOR], the Cmax in data set [3] came out at 6200 ng/mL. This compound showed a half-life in data set [4] of 1.4 h. For the same compound, the exposure AUC(0-t) at 4 h in data set [5] is 7150 ng·h/mL.

In the case of `Cc1cc(NC2CCN(CCC(=O)O)CC2)nc(NCc2cn(CCCNCCCNC3CCCCC3)nn2)n1`, the IC50 in data set [1] turned out to be 81.8 nM. Further, the MTD in data set [2] was determined as 75 mg/kg.

In turn, `FC(F)(F)c1cc(NC2CCNCC2)nc(NCc2cn(CCCNCCCNC3CCCCC3)nn2)n1` returned a half-maximal inhibitory concentration (IC50) in data set [1] of 860 nM. In addition, the MTD in data set [2] is 10 mg/kg.

On to `Cc1cc(NC2CCN(CCCCC(=O)O)CC2)nc(NCc2cn(CCCNCCCNC3CCCCC3)nn2)n1`, for which the IC50 in data set [1] worked out at 93 nM. For the same compound, the maximal tolerated dose (MTD) in data set [2] was 75 mg/kg.

In data set [1], `Cc1cc(NC2CCN(C(=O)CCCC(=O)O)CC2)nc(NCc2cn(CCCNCCCNC3CCCCC3)nn2)n1` displayed an IC50 of 158 nM. The MTD in data set [2] turned out to be 50 mg/kg.

Take `Cc1cc(NC2CCN(C(=O)CCNCCP(=O)(O)O)CC2)nc(NCc2cn(CCCNCCCNC3CCCCC3)nn2)n1`: the 50% inhibitory concentration (IC50) in data set [1] is 147 nM.

`Cc1cc(N(C)C2CCN(C(=O)CCNCC(=O)O)CC2)nc(NCc2cn(CCCNCCCNC3CCCCC3)nn2)n1` displayed an IC50 in data set [1] of 97.6 nM. In data set [2], the MTD is 50 mg/kg.

In turn, `Cc1cc(NC2CCN(CCC#N)CC2)nc(NCc2cn(CCCNCCCNC3CCCCC3)nn2)n1` displayed an IC50 in data set [1] of 72.1 nM. The MTD in data set [2] amounted to 20 mg/kg.

In data set [1], `O=C(O)CNCCC(=O)N1CCC(Nc2ccnc(NCc3cn(CCCNCCCNC4CCCCC4)nn3)n2)CC1` returned an IC50 of 399 nM. In data set [2], the MTD is 100 mg/kg.

In data set [1], `c1cc(NC2CCNCC2)nc(NCc2cn(CCCNCCCNC3CCCCC3)nn2)n1` had an IC50 of 34.1 nM. The MTD in data set [2] was found to be 10 mg/kg.

Turning to `Cc1cc(NC2CCN(C(=O)CCCNCC(=O)O)CC2)nc(NCc2cn(CCCNCCCNC3CCCCC3)nn2)n1`, the IC50 in data set [1] was determined as 88.5 nM. The maximum tolerated dose (MTD) in data set [2] was 75 mg/kg.

In data set [1], `CCc1cc(NC2CCNCC2)nc(NCc2cn(CCCNCCCNC3CCCCC3)nn2)n1` gave an IC50 of 46.8 nM. For the same compound, in data set [2], the MTD was found to be 10 mg/kg.

In the case of `Cc1cc(NC2CCNCC2)nc(NCc2cn(CCCNCCCNC3CCCCC3)nn2)n1`, the IC50 in data set [1] was determined as 23.9 nM. In addition, in data set [2], the MTD came out at 10 mg/kg.

In data set [1], `CCc1cc(NC2CCN(C(=O)CCNCC(=O)O)CC2)nc(NCc2cn(CCCNCCCNC3CCCCC3)nn2)n1` showed an IC50 of 72 nM. In addition, the MTD in data set [2] was determined as 50 mg/kg.

In turn, `Cc1cc(NC2CCN(C(=O)CNCCC(=O)O)CC2)nc(NCc2cn(CCCNCCCNC3CCCCC3)nn2)n1` displayed an IC50 in data set [1] of 82.6 nM. Also, the MTD in data set [2] was 100 mg/kg.

Compound `Cc1cc(NC2CCN(C(=O)CCNCP(=O)(O)O)CC2)nc(NCc2cn(CCCNCCCNC3CCCCC3)nn2)n1` yielded an IC50 in data set [1] of 91.6 nM. In data set [2], the MTD is 100 mg/kg.

In data set [1], `CCCN1CCC(Nc2cc(C)nc(NCc3cn(CCCNCCCNC4CCCCC4)nn3)n2)CC1` came in with an IC50 of 47.8 nM. Besides, in data set [2], the MTD turned out to be 10 mg/kg.

Compound `COc1cc(NC2CCNCC2)nc(NCc2cn(CCCNCCCNC3CCCCC3)nn2)n1` displayed an IC50 in data set [1] of 473 nM. For the same compound, the MTD in data set [2] was 10 mg/kg.

As to `Cc1cc(NC2CCN(C(=O)CC[C@H](N)C(=O)O)CC2)nc(NCc2cn(CCCNCCCNC3CCCCC3)nn2)n1`, in data set [1], the IC50 is 71.1 nM. Further, in data set [2], the MTD was determined as 50 mg/kg.

Compound `Clc1cc(NC2CCNCC2)nc(NCc2cn(CCCNCCCNC3CCCCC3)nn2)n1` gave an IC50 in data set [1] of 708 nM. The MTD in data set [2] worked out at 10 mg/kg.
